This sample holds only a part of the variants without activity.
B1: tRNA (parent)
chain: GUUCCGUUGGCGUAAUGGUAACGCGUCUCCCUCCUAAGGAGAAGACUGCGGGUUCGAGUCCCGUACGGAACG

Variants of: B1
Assay: yeast fitness relative to wild type (ratio to wild type); higher = fitter; tRNA-Arg(CCU), competitive growth, 37 C, YPD
Procedure, shortened: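 A pool of Saccharomyces cerevisiae strains, each with a tRNA-Arg(CCU) gene variant at the native genomic locus, was competed in YPD at 37°C for 24 hours across six parallel replicates. The variants had been chemically synthesised at a 3% per-site mutation rate over 69 sites, and gene amplicons before and after competition were read by 100-nucleotide paired-end sequencing. Darwinian fitness relative to wild type rested on changes in genotype frequencies. Genotypes required ≥ 100 starting reads, and estimates < 0.5 were set to 0.5.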
With GUUCCGUUGGCGUAAUGGUAACGCGUCUUCCUCCUAAGGAGAAGAGUGCGGGUCCCAGUCCCGUACGGAACG the yeast fitness was ≤ 0.5.
GUUCCGUUGGCGUAAUGGUAACGCGUCUUCCUCCUAAGGAGAAGACUGCGGAUUCGAGUCCCGUACGGAACG gave a yeast fitness of 0.728.
With GUUCCGUUGGCGUAAAGGUAACGCGUCUCCCUGCUUAGGAGAAGACUGCGGGUUCGAGUCCCGUACGGAACG the yeast fitness was 0.57.
In the case of GUUCAGUUGGCGUAAUGGUAACGCGUCUCCGUCCUAGGGAGAAGACUGCGGGUUCGAGACCCGUACGGACCG, the yeast fitness is reported as ≤ 0.5.
For GGUACGUCGGCGUAACGGUAACGCGUCUCCCUCCUAAGGAGAAGACUGCGGGUUCGAGUCGCGUACGGAACG, the yeast fitness was ≤ 0.5.
For GUUCCGUUGCCGUAAUGGUAACGAGUCUCCCUCCUAAGGAGAAGACUGCGGAUUCGAGUCCCGUACGGAACG, the yeast fitness was ≤ 0.5.
In the case of GGUCCGUUGGCGUAAUGGUAACGCGUCUCCCUCCUAAGGAGAAGCCUGCGGGUUCGAGUCUCGUACGGAACG, the yeast fitness is reported as 0.615.
With GUUCCGUUGGCGUAAUGGUGACGCGUCUCCCUCCUAAGGAGAAGACUGCGGGUUCGAGUCCCGGACGGAACG the yeast fitness was 0.817.
For GUUCCGUCGGCGUAAUGGUAACGCGGCUCCCUCCUAAGGAGAAGACUGCGGGUUCGAGUCCCGUACGGAACG, the yeast fitness was 0.959.
In the case of GUUCCGUUGGCGUAAUGGUACCGCGUAUCCCUCCUAAGGAGAAGACUGGGGGUUCGAGUCCCGUACGGCACG, the yeast fitness is reported as ≤ 0.5.
Work on GUUCCGUUGGCGUAAUGGUCACGCGUCUCCCUCCUAAGGUGAAGACUGCGGGUUCGAGUCCCGUACGGAACG yielded a yeast fitness of 0.855.
With GUUCCGUUGGCGUAAUGGUCACGCGUCUCCCUCCUAAGGAGUAGGCUGCGGGUUCGAGUCCCGUACGGAACG the yeast fitness was 0.77.
With GUUCCGAUGGCGUAAUGGUAACGCGUUUCGCUCCUAACGAGAAGACUGUGGGUUCGAGUCCCGUGCGGAACG the yeast fitness was 0.664.
For GUUCCGGUGGCGUACAGGUAACGCGUCUCCCUGCUACGGAGAAGACUGAGGGUUCGAGUCUCGUACGGAUCG, the yeast fitness was ≤ 0.5.
With GUUCCGUUGGCGUAGUGGUAACGAGUCUCCCUCCUAAGGAGAAGACUGCGGGUGCGAGUCCCGUCCGGAACG the yeast fitness was ≤ 0.5.
With GUUCCGUUGGAGUAAUGGAAACGCGUUUCCCUCCUAAGGAGUAGCCUGCGGGUUUGAGUCCCGUACGGCACG the yeast fitness was ≤ 0.5.
GUUACGUUGGCGUAAUGCUAACGUGUCUUCCUCAUAAGGAGAAGACUGCGGGUUCGAGUCCCGUACGGAACG showed a yeast fitness of 0.592.
In the case of GUUCCGUUGGCGUAAUGGUAACGCGUCUCACUCCUAAGGAACAGACUGCCGGUUCGAGUCCCGUACGGAGCG, the yeast fitness is reported as ≤ 0.5.
In the case of GUUCCGUUGGUGUAAUGGUAAGGCGUCUCCCUCCUAAGGAGAAGACUGCGGGUUCGAGUCCCGUACGGAACG, the yeast fitness is reported as 0.875.
With GUUACGUUGGCGUGGUGGUAACGCGUCUCCCUCCUAAGGAGAAGACUGCGGGUUCCAGUCCCGUACGGAACG the yeast fitness was ≤ 0.5.
With GUUCCGUUGGCGUAAUGGUAACGCGUCUGCCUCCUAAGGAGAAGACUGCGGGUUUGAGUCCCGUGAGGAACG the yeast fitness was ≤ 0.5.
Variant GUUCCGUUGGCGUAAUGGUAACGCGACUCCCUCCUAAGGAGAUGACUGCGGGUUCGAGUCCCGUACGGUACG has a yeast fitness of 0.695.
For GUUCCGUUGGCGUAAUGGUAGCGCGUCUCCCUCCUUAGGAGAAGACUGCGGGUUCGAGUCUCGUACGGAACG, the yeast fitness was ≤ 0.5.
In the case of GUUCCGUUGGAGUAAUGGUAUCGCGUCUCCCUCCUAAGGAGAAGACUGCGGGUGCGAGUCCCGUACGGAACG, the yeast fitness is reported as ≤ 0.5.
Work on GUUCCGUUGGCGUAUUGGUAACGCAUCUCCCUCCUAAGGAGAACACUGCGGGUUCGAGUCCCGUACUGAACG yielded a yeast fitness of 0.522.
With GUUCCGUUGGCGUAAUGGUAACGCGUCUCCCUCCUAACGAGAAGACUGCGGGUUCGAGUCCGGUACGGAACG the yeast fitness was 0.63.
With GUUCCGUUGGGGUAAUGCUAACGCGUCUCCCUCCUAAGGAGAAGACUGUGGGUUCGAGUCCCGUACGGAACG the yeast fitness was ≤ 0.5.
Variant GUACCGUUAGCGUAAUGGUGACGCGUCUCCCUCCUAAGGAGAAGACUGCGGGUUCGAGUCCCGUACGGAACG has a yeast fitness of 0.665.
Variant GUUCCGUUGGCGUAAUGGUAACGCGUCUCCCUCCUAAGGAGAAGACUGCGGGUUCGAGUCACGUACGCAACG has a yeast fitness of 0.607.
With GUUCCGUUGGCGUAAUGGUAACGCGUCUCCCUCCUAUGGAGAAGACUGCGGGUGCGAGUCCCGUACGGAACG the yeast fitness was ≤ 0.5.
GUUCCGUUGGUGUAAUGGUAACGCGUCUCCCUCCUAAGGAGAAGACUGCGGGUUCGAGUCCCCUACGGAACG gave a yeast fitness of 0.725.
For GUUCCGUUGGCGUACUGGUAACGCGUCUCCCUGCUAAGGAGAAGACUGCGGGUUCGAGUCCCGUACGGAACG, the yeast fitness was 0.505.
In the case of GUUCCGUUGGCAUAAUGGUAACGCGUCUCCCUCCUCAGGUCAAGACUGCGGGUUCGAGUCCCGUACGGAACG, the yeast fitness is reported as 0.576.
For GUUUCGUUAGCGUAAUGGUAACGCGUCUACCUCCUAAGGAGAAGACUGCGGGAUCGAGUCCCGUACGGAACG, the yeast fitness was ≤ 0.5.
In the case of GUUCCGUUGGCGUAAUAGUAACGUGUCUCUCUCCUAAGGAGAAGAAUGCGGGUUCGAGUCCCGUACGGAACG, the yeast fitness is reported as ≤ 0.5.
For GUUCCGUUGGCGUAAUGGUAACGCGUCUCCCUCCUAAGGAGAAGACUGCGGAUUCGGAUCCCGUACGGAUCG, the yeast fitness was ≤ 0.5.
In the case of GUUCCGUUGGCGUAAUGGUUACGCGUCUCCCUCCUAAGGAGAGGACUGCGGGUUCGAGUCCCGUACGGAACG, the yeast fitness is reported as 0.978.
With GUUUCGUUGGAAUAAUGGUAACGCGUCUCCCUCCUAAGGAGAAGACUACGGGUUCGAGUCCCGUACAGAACG the yeast fitness was ≤ 0.5.
